Data published in article PMC6568317 (ACS chemical biology, 2017).

Columns and labels:
[1] = target: T1, human orotate phosphoribosyltransferase (HsOPRT) (Homo sapiens, UniProt P11172); assay: HsOPRT inhibition assay; type: biochemical; conditions: for inhibition of HsOPRT: at D-DIAB or L-DIAB concentrations of 200 μM
T1 sequence (P11172 1-214 limits assumed): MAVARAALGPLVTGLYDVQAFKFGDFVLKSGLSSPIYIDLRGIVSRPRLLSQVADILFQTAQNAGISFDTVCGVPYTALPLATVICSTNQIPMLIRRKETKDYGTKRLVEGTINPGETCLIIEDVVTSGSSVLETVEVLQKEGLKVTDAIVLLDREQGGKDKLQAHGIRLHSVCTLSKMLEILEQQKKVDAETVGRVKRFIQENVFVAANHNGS
How it was run: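 Human OPRT, 200 nM, at 25 °C in 50 mM Tris-HCl pH 8.0 with 5 mM MgCl₂. Substrates are 500 μM orotidine 5′-monophosphate and 1 mM pyrophosphate, with bis-phosphate iminoaltritol test compound present. Reaction followed by absorbance at 266 nm. Ki derived from initial rates measured in triplicate.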

[2] = target: T2, Saccharomyces cerevisiae adenine phosphoribosyltransferase (ScAPRT) (Saccharomyces cerevisiae, UniProt P49435); assay: ScAPRT inhibition assay; type: biochemical
T2 sequence (P49435 1-187): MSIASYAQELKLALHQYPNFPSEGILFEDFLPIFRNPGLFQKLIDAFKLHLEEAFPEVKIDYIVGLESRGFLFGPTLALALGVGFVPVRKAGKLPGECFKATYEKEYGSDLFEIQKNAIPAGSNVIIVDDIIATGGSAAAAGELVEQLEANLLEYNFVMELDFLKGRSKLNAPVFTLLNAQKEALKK

[3] = target: T3, Plasmodium falciparum orotate phosphoribosyltransferase (PfOPRT) (Plasmodium falciparum, UniProt Q8I3Y0); assay: PfOPRT inhibition assay; type: biochemical
T3 sequence (Q8I3Y0 1-281): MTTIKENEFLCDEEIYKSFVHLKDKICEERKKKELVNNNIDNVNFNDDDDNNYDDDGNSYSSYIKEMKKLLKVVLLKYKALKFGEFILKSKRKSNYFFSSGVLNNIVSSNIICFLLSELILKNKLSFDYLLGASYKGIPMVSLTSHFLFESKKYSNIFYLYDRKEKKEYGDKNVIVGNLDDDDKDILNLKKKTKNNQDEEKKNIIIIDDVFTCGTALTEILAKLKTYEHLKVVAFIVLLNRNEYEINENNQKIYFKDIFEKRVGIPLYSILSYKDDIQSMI

[4] = target: T2, Saccharomyces cerevisiae adenine phosphoribosyltransferase (ScAPRT); conditions: read-out: KM for PRPP (ScAPRT); previously reported substrate KM; cited from earlier work

| selectivity for D-DIAB over L-DIAB in PfOPRT inhibition ([3]; ratio of Ki values, Table 1) | Structure (SMILES) | Ki [1] | inhibition of HsOPRT [1] | Ki [2] | Ki [3] | Km [4] |
| --- | --- | --- | --- | --- | --- | --- |
| – | O=P(O)(O)OC[C@H]1N[C@H](COP(=O)(O)O)[C@@H](O)[C@H]1O (stereo in doubt) [L-DIAB, L-2,5-dideoxy-2,5-imino-altritol 1,6-bisphosphate] | > 200 µM | no apparent inhibition | 14.9 ± 2.9 µM | 103 ± 17 µM | – |
| 3 fold | O=P(O)(O)OC[C@H]1N[C@H](COP(=O)(O)O)[C@@H](O)[C@@H]1O [D-DIAB, D-2,5-dideoxy-2,5-imino-altritol 1,6-bisphosphate] | – | no apparent inhibition | – | – | – |
| – | O=P(O)(O)OC[C@H]1O[C@H](OP(=O)(O)OP(=O)(O)O)[C@H](O)[C@@H]1O [PRPP, 5-phospho-α-D-ribosyl 1-pyrophosphate] | – | – | – | – | 20 µM |
